Data on 2 compounds can be found in ChEMBL document CHEMBL1139743, “Synthesis and antihyperlipidemic activity of novel glycosyl fructose derivatives” (2006).

What all share (format): functional, Mesocricetus auratus
For assay [1], the system named is Syrian golden hamster. Description: Antihyperlipidemic activity measured by decrease in HDL level in golden syrian hamster at 25 mg/kg relative to control. The arrangement: scale not given: the % may be the effect or the level left. In outline:
(§1)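 Male golden Syrian hamsters (120–130 g), 8 per group, made hyperlipidemic on high fat diet with free access to diet and water throughout. Compound given orally in water from day 4 to day 10 (7 days); HFD hamsters given water only served as controls. On day 10, blood from nonfasted animals was drawn and cooled to 0 C for 15 min. Triglycerides, total cholesterol and HDL cholesterol were measured the same day in plasma without NaF using enzymatic kits.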

Assay [2] has as its system Syrian golden hamster. Description: Antihyperlipidemic activity measured by triglyceride level in golden syrian hamster at 100 mg/kg, po. The method, boiled down: as §1
Assay [3] relates to Syrian golden hamster. In words: Antihyperlipidemic activity measured by decrease in triglyceride level in golden syrian hamster at 25 mg/kg relative to control. On the set-up: scale not given: the % may be the effect or the level left. In outline:
as §1

Assay [4] deals with Syrian golden hamster. Description: Antihyperlipidemic activity measured by decrease in triglyceride level in golden syrian hamster at 100 mg/kg, po relative to control. On the set-up: scale not given: the % may be the effect or the level left. In outline: as §1
Assay [5] relates to Syrian golden hamster. Description: Antihyperlipidemic activity measured by free fatty acid level in golden syrian hamster at 100 mg/kg, po. The method, boiled down:
(§2)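 High-fat-diet hyperlipidemic male golden Syrian hamsters (120–130 g, n=8 per group) were dosed orally in water vehicle on days 4–10; water-only HFD hamsters served as controls. On day 10, nonfasted blood was drawn into tubes containing 120 µL NaF (4.5 mg/mL) and chilled to 0 C for 15 min. Glycerol and free fatty acids were assayed in this NaF plasma on a clinical chemistry analyser.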

Assay [6] deals with Syrian golden hamster. Description: Antihyperlipidemic activity measured by HDL/total cholesterol ratio in golden syrian hamster at 100 mg/kg, po. The method, boiled down: as §1
The test system of assay [7] is Syrian golden hamster. In words: Antihyperlipidemic activity measured by decrease in HDL/total cholesterol ratio in golden syrian hamster at 25 mg/kg relative to control. On the set-up: scale not given: the % may be the effect or the level left. The method, boiled down: as §1
The subject of assay [8] is Syrian golden hamster. In words: Antihyperlipidemic activity measured by decrease in glycerol level in golden syrian hamster at 100 mg/kg, po relative to control. On the set-up: scale not given: the % may be the effect or the level left. In outline: as §2
For assay [9], the system named is Syrian golden hamster. Description: Antihyperlipidemic activity measured by decrease in free fatty acid level in golden syrian hamster at 25 mg/kg relative to control. The arrangement: scale not given: the % may be the effect or the level left. The method, boiled down: as §2
For assay [10], the system named is Syrian golden hamster. In words: Antihyperlipidemic activity measured by free fatty acid level in golden syrian hamster at 25 mg/kg. In outline:
as §2

The test system of assay [11] is Syrian golden hamster. Description: Antihyperlipidemic activity measured by decrease in cholesterol level in golden syrian hamster at 100 mg/kg, po relative to control. On the set-up: scale not given: the % may be the effect or the level left. The method, boiled down: as §1
The subject of assay [12] is Syrian golden hamster. In words: Antihyperlipidemic activity measured by cholesterol level in golden syrian hamster at 100 mg/kg, po. In outline: as §1
Assay [13] concerns Syrian golden hamster. In words: Antihyperlipidemic activity measured by increase in HDL/total cholesterol ratio in golden syrian hamster at 100 mg/kg, po relative to control. In outline: as §1
Assay [14] relates to Syrian golden hamster. In words: Antihyperlipidemic activity measured by decrease in cholesterol level in golden syrian hamster at 25 mg/kg relative to control. The arrangement: scale not given: the % may be the effect or the level left. The method, boiled down: as §1
Assay [15] deals with Syrian golden hamster. In words: Antihyperlipidemic activity measured by cholesterol level in golden syrian hamster at 25 mg/kg. In outline:
as §1

Assay [16] deals with Syrian golden hamster. In words: Antihyperlipidemic activity measured by decrease in glycerol level in golden syrian hamster at 25 mg/kg relative to control. The arrangement: scale not given: the % may be the effect or the level left. In outline:
as §2

The subject of assay [17] is Syrian golden hamster. In words: Antihyperlipidemic activity measured by glycerol level in golden syrian hamster at 25 mg/kg. In outline: as §2
Assay [18] deals with Syrian golden hamster. Description: Antihyperlipidemic activity measured by glycerol level in golden syrian hamster at 100 mg/kg, po. In outline:
as §2

The test system of assay [19] is Syrian golden hamster. Description: Antihyperlipidemic activity measured by HDL level in golden syrian hamster at 100 mg/kg, po. The method, boiled down: as §1
For assay [20], the system named is Syrian golden hamster. Description: Antihyperlipidemic activity measured by HDL level in golden syrian hamster at 25 mg/kg. The method, boiled down: as §1
Assay [21] deals with Syrian golden hamster. Description: Antihyperlipidemic activity measured by triglyceride level in golden syrian hamster at 25 mg/kg. In outline:
as §1

For assay [22], the system named is Syrian golden hamster. Description: Antihyperlipidemic activity measured by increase in HDL level in golden syrian hamster at 100 mg/kg, po relative to control. In outline: as §1
Assay [23] has as its system Syrian golden hamster. Description: Antihyperlipidemic activity measured by HDL/total cholesterol ratio in golden syrian hamster at 25 mg/kg. The method, boiled down:
as §1

For assay [24], the system named is Syrian golden hamster. In words: Antihyperlipidemic activity measured by increase in HDL level in golden syrian hamster at 25 mg/kg relative to control. The method, boiled down:
as §1

The subject of assay [25] is Syrian golden hamster. In words: Antihyperlipidemic activity measured by increase in HDL/total cholesterol ratio in golden syrian hamster at 25 mg/kg relative to control. The method, boiled down:
as §1

Assay [26] relates to Syrian golden hamster. In words: Antihyperlipidemic activity measured by decrease in free fatty acid level in golden syrian hamster at 100 mg/kg, po relative to control. On the set-up: scale not given: the % may be the effect or the level left. The method, boiled down:
as §2

Turning to `OC[C@H]1O[C@](O)(CO)[C@@H](O[C@@H]2O[C@H](CO)[C@@H](O[C@@H]3O[C@H](CO)[C@@H](O)[C@H](O)[C@H]3O)[C@H](O)[C@H]2O)[C@@H]1O`, the Activity with Syrian golden hamster [1] came to 15%; with Syrian golden hamster [2] it was 6.09 mM; with Syrian golden hamster [3], 29%; with Syrian golden hamster [4], 58%; in the assay with Syrian golden hamster [5] it was 726.03 µM; in the assay on Syrian golden hamster [7] it was 11%. Moreover, the Activity in the assay with Syrian golden hamster [8] came out at 4%; in the assay on Syrian golden hamster [9] it was 10%; in the assay with Syrian golden hamster [10] it was 0.648 mM; in the assay with Syrian golden hamster [11] it was 15%; with Syrian golden hamster [12], 9.79 mM; in the assay with Syrian golden hamster [13], 29%. For the same compound, the Activity with Syrian golden hamster [14] was determined as 5%; with Syrian golden hamster [15], 10.97 mM; with Syrian golden hamster [16], 8%; with Syrian golden hamster [17] it was 0.77 mM; in the assay on Syrian golden hamster [18], 0.81 mM; in the assay on Syrian golden hamster [19], 3.4 mM. Besides, the Activity in the assay with Syrian golden hamster [20] is 2.64 mM; in the assay on Syrian golden hamster [21] it was 10.23 mM; in the assay with Syrian golden hamster [22], 10%. The values for the Ratio in the assay on Syrian golden hamster [6] and in the assay on Syrian golden hamster [23] were 0.34 and 0.24, respectively.
On to `OC[C@H]1O[C@@H](O[C@H]2[C@H](O)[C@@H](O)[C@H](O[C@H]3[C@H](O)[C@@H](CO)O[C@]3(O)CO)O[C@@H]2CO)[C@H](O)[C@@H](O)[C@H]1O`, for which the Activity with Syrian golden hamster [2] came out at 7.61 mM; in the assay with Syrian golden hamster [3], 44%; with Syrian golden hamster [4], 47%; with Syrian golden hamster [5] it was 670.62 µM; with Syrian golden hamster [24], 5%; in the assay with Syrian golden hamster [8] it was 11%. The Activity in the assay with Syrian golden hamster [25] turned out to be 11%; in the assay on Syrian golden hamster [9], 21%; in the assay with Syrian golden hamster [10], 0.572 mM; in the assay on Syrian golden hamster [11], 9%; in the assay with Syrian golden hamster [12], 10.55 mM; with Syrian golden hamster [13] it was 25%. For the same compound, the Activity in the assay on Syrian golden hamster [14] was 5%; in the assay on Syrian golden hamster [26], 8%; in the assay with Syrian golden hamster [15], 11.02 mM; in the assay on Syrian golden hamster [16], 17%; in the assay on Syrian golden hamster [17], 0.7 mM; in the assay on Syrian golden hamster [18] it was 0.75 mM. For the same compound, the Activity is on record as 3.55 mM with Syrian golden hamster [19], 3.28 mM with Syrian golden hamster [20], 7.96 mM in the assay with Syrian golden hamster [21] and 15% in the assay on Syrian golden hamster [22]. The Ratio came out at 0.34 with Syrian golden hamster [6] and 0.3 in the assay on Syrian golden hamster [23].
